Experimental findings from ChEMBL document CHEMBL4513216, “Probing the Open Global Health Chemical Diversity Library for Multistage-Active Starting Points for Next-Generation Antimalarials” (ACS Infect Dis, 2020) are described below.

This data set can be described thus: Toxicity liver stage against HepG2, at 10uM. It is filed as cell-based. Details: test concentration 10 uM, cell line HepG2-A16-CD81EGFP. The following applies: human, HepG2-A16-CD81EGFP cells; read-out: INHIBITION
The gist of the method: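 Uninfected HepG2-A16-CD81EGFP cells, 3 × 10^3 per well, 1536-well, plated on prespotted compound at 10 μM final, parasite-free screening media added to match infected plates; puromycin 10 μM positive, DMSO 0.5% negative; run in parallel with 48 h PbLuc assay at 37 °C, 5% CO2; viability by CellTiter-Glo luminescence, normalized to controls.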
With `Cc1cnc(C(=O)N2C[C@@H]3CC[C@H]2CN(c2cnccn2)C3)cn1`, the cytotoxicity at 10 µM amounted to 10.1%.

Turning to `Cc1cc(C)nc(CCNC(=O)[C@H]2CNC[C@@H](C(=O)N3CCCC3)C2)n1`, the cytotoxicity at 10 µM is -20.9%.

`CN(C)C(=O)[C@H]1C[C@H]2OCC[C@H]2N(CCOc2ccc(Cl)cc2)C1`: the cytotoxicity at 10 µM was -115%.

`CN(CC(=O)NC1CC1)S(=O)(=O)c1ccc(F)cc1Cl`: the cytotoxicity at 10 µM is -8.06%.

On to `O=C(NC1CC(F)(F)C1)[C@]12COC[C@H]1CN(Cc1ccsc1)C2`, for which the cytotoxicity at 10 µM is -109%.

In the case of `CC(O)CN1CCC(CNCc2cccc(OC(C)C)c2)CC1` (configuration not stated), the cytotoxicity at 10 µM is -8.16%.

As for `CC(O)CN1CCN(Cc2nnc(C3CC3)o2)CC1` (configuration not stated), the cytotoxicity at 10 µM is -10%.

Turning to `CC(=O)NCCNC(=O)c1cc(COc2ccccc2)[nH]n1`, the cytotoxicity at 10 µM is -1.32%.

Consider `NC(=O)c1cnc(NC2CCN(C(=O)C3CC3)CC2)c(Cl)c1`, for which the cytotoxicity at 10 µM is -14.2%.

Turning to `COc1ccc(C2CCCCCN2S(N)(=O)=O)cc1` (configuration not stated), the cytotoxicity at 10 µM worked out at 8.87%.

As for `CCOC(=O)c1s/c(=N\C(=O)COc2cnc(C)cc2O)[nH]c1C`, the cytotoxicity at 10 µM amounted to 5.56%.

Turning to `COCc1cncc2c1CCN(C(=O)c1cscn1)C2`, the cytotoxicity at 10 µM was -104%.

For `O=C(N[C@@H]1CC[C@@H](n2ccnc2)[C@@H]1O)c1cc2c(s1)CCC2`, the cytotoxicity at 10 µM was -12.7%.

In the case of `COc1cc(CN2C[C@H](OC)[C@]3(CCCO3)C2)ccc1F`, the cytotoxicity at 10 µM is -7.61%.

Turning to `Cc1nc(CCN(C)C(=O)C2COc3ccccc3C2)no1` (configuration not stated), the cytotoxicity at 10 µM was -19.7%.

For the compound `COc1cc(N(C)Cc2cccc(-n3cccn3)c2)nc(N)n1`, the cytotoxicity at 10 µM turned out to be 49.1%.

`CCc1ccc(CNc2cc(N3CCCC3CO)ncn2)s1` (configuration not stated): the cytotoxicity at 10 µM was -13%.

Consider `COc1ccc(CNC(=O)NCC2CCOC2)c(C(F)(F)F)c1` (configuration not stated), for which the cytotoxicity at 10 µM was -8.28%.

Regarding `CC(O)CN1CCC(CN(C)C(=O)NC2CC2)CC1` (configuration not stated), the cytotoxicity at 10 µM came to 5.55%.

Regarding `CCSCCC(=O)NC1CCN(C(C)c2ccccc2)CC1` (configuration not stated), the cytotoxicity at 10 µM was -1.22%.

Consider `Cc1cnn(CC(C)NCc2ccc(OCc3ccncc3)cc2)c1` (configuration not stated), for which the cytotoxicity at 10 µM came out at 3.15%.

In the case of `CNc1cc(-c2ccccc2CN)c2cc[nH]c2n1`, the cytotoxicity at 10 µM was -1.43%.

Consider `O=C(NCCc1ccc(Cl)s1)NCc1nnc2n1CCC2`, for which the cytotoxicity at 10 µM was -7.15%.

In the case of `CCCn1nccc1-c1nccnc1CC1CCN(C(C)=O)CC1`, the cytotoxicity at 10 µM is -6.15%.

Regarding `Cc1nn(CC(O)CN2CCc3ccccc3C2)c(=O)c(C#N)c1C` (configuration not stated), the cytotoxicity at 10 µM stood at 8.27%.

`CC(NC(=O)COc1ccccc1Cl)c1nnc2n1CCC2` (configuration not stated): the cytotoxicity at 10 µM is -6%.

With `Cc1ccc(CN2CC[C@H]3[C@H]2CC(=O)N3c2cccnc2)o1`, the cytotoxicity at 10 µM is 5.67%.

In the case of `Cn1nc(C#N)c2c1CN(C(=O)c1ccnnc1)CCC2`, the cytotoxicity at 10 µM is -147%.

Consider `c1cnc(N2CCC(c3cc4cccnc4[nH]3)CC2)nc1`, for which the cytotoxicity at 10 µM is -7.28%.

As to `CCn1nc(C)c(CCNC(=O)C2CCCN(C(=O)N(C)C)C2)c1C` (configuration not stated), the cytotoxicity at 10 µM was found to be 0.874%.

Take `CN1CCN(C(=O)[C@@H]2CC[C@@H]3[C@@H](CCN3c3ncccn3)O2)CC1`: the cytotoxicity at 10 µM was determined as 7.13%.

`O=C(NCC(F)F)c1ccc(S(=O)(=O)N2CCCC(O)C2)cc1` (configuration not stated): the cytotoxicity at 10 µM came to 1.29%.

Take `CCN(C(=O)CN(C)C(c1cccc(F)c1)c1ccccn1)C1CC1` (configuration not stated): the cytotoxicity at 10 µM was -8.65%.

For `OC1(CNCCSc2ccccn2)CCCNC1` (configuration not stated), the cytotoxicity at 10 µM was -6.46%.

Regarding `CCN(CCOC)C(=O)c1ccc2c(c1)nc(N1CC[C@H](O)C1)n2C`, the cytotoxicity at 10 µM is -2.96%.

For `Cn1c(=O)ccn(CC(=O)N2CCCC(n3cccn3)C2)c1=O` (configuration not stated), the cytotoxicity at 10 µM was -8.92%.

As to `c1nc2c(c(N3CCOC(Cn4cncn4)C3)n1)CCC2` (configuration not stated), the cytotoxicity at 10 µM was found to be 14.5%.

As to `CC(=O)N(Cc1noc(C2CC2)n1)C1CCN(Cc2cc(C)on2)C1` (configuration not stated), the cytotoxicity at 10 µM was -6.08%.

For the compound `COc1ccc2c(c1)OCC(Cc1cc(C(=O)N3CCCC3)ccn1)C2` (configuration not stated), the cytotoxicity at 10 µM is -0.675%.

Turning to `Cc1noc(C(C)N2CCN(Cc3noc(C4CC4)n3)CC2)n1` (configuration not stated), the cytotoxicity at 10 µM came to 0.973%.

As to `CC(=O)N[C@@H]1CN(Cc2nccn2C)C[C@H]1c1ccc(C)cc1`, the cytotoxicity at 10 µM was 14.1%.

Regarding `CNc1nc2cn(C3CC(C)(C)NC(C)(C)C3)c(=O)c-2c[nH]1`, the cytotoxicity at 10 µM came out at 12%.

Consider `Cc1cc(-c2cnc(N3CCN(C)CC3)nc2-c2ccc(C)s2)on1`, for which the cytotoxicity at 10 µM is -3.68%.

For `Cc1nc(C)n(CC2CCCCN2CC(=O)Nc2c(C)n[nH]c2C)n1` (configuration not stated), the cytotoxicity at 10 µM was -12.7%.

For `C=C(C)COc1ccc(C(=O)N(C)C(C)c2ccon2)cc1` (configuration not stated), the cytotoxicity at 10 µM was determined as 4.18%.

Regarding `CCc1nc(C2CCCN(C(=O)CC3CCOCC3)C2)no1` (configuration not stated), the cytotoxicity at 10 µM is -15.3%.

Turning to `Cc1cnc(N2CCOCC3(CCN(c4ccccn4)C3)C2)nc1` (configuration not stated), the cytotoxicity at 10 µM is 6.85%.

As to `CCC1c2ccccc2CCN1CCNS(C)(=O)=O` (configuration not stated), the cytotoxicity at 10 µM was found to be 5.56%.

On to `COc1ncc(-c2cc(-c3ccn(C)c3)nc(N)c2C#N)cn1`, for which the cytotoxicity at 10 µM was 0.471%.

For `O=C1CCC2(CCCN(C(=O)Cc3cccs3)C2)N1` (configuration not stated), the cytotoxicity at 10 µM came out at 3.76%.

On to `O=C(Nc1ccccc1Cn1cccn1)N1CCCC(N2CCCC2)C1` (configuration not stated), for which the cytotoxicity at 10 µM is 5.6%.

`CCS(=O)(=O)CC(C)N(C)C(=O)NCCc1cccc(F)c1F` (configuration not stated): the cytotoxicity at 10 µM was 8.28%.

As for `COc1ccc(F)cc1C(=O)N1CCCC(CNS(C)(=O)=O)C1` (configuration not stated), the cytotoxicity at 10 µM was -20%.

Take `CCN1CC(NC(=O)Nc2nc(C)n(C(C)C)n2)CC1=O` (configuration not stated): the cytotoxicity at 10 µM is -5.58%.

Regarding `O=C(Cc1c[nH]c2ccccc12)N1CCC(Nc2ccccc2)CC1`, the cytotoxicity at 10 µM was -12.9%.

As for `Cc1cc(CNC(=O)NCCC(=O)N2CCCc3ccccc32)no1`, the cytotoxicity at 10 µM was -4.09%.

Consider `Clc1cc(NCc2nccs2)nc2[nH]ccc12`, for which the cytotoxicity at 10 µM came to 6.58%.

With `COCC1Cn2nnc(-c3cnn(C)c3)c2CN1Cc1cccs1` (configuration not stated), the cytotoxicity at 10 µM was 6.24%.

For the compound `COc1ccc2[nH]cc(C(=O)N3C[C@@H](O)[C@H](N4CCOCC4)C3)c2c1`, the cytotoxicity at 10 µM is -9.06%.

On to `COCC(=O)N1CCC(Nc2ccnc3ccc(Cl)cc23)CC1`, for which the cytotoxicity at 10 µM worked out at 5.78%.

On to `CN(C)c1nccc(CNC(=O)NCc2ccco2)n1`, for which the cytotoxicity at 10 µM is -2.48%.

On to `CNC(=O)COc1c(C(C)=O)ccc(Cl)c1Cl`, for which the cytotoxicity at 10 µM is -0.769%.

`Clc1ccccc1C1CN(CCc2ccncc2)CCO1` (configuration not stated): the cytotoxicity at 10 µM worked out at 3.61%.

`CN(C)C1Cc2ccccc2N(S(=O)(=O)c2cccc(C#N)c2)C1` (configuration not stated): the cytotoxicity at 10 µM came out at 9.89%.

As to `Cc1ccc(C(=O)NS(C)(=O)=O)cc1S(C)(=O)=O`, the cytotoxicity at 10 µM turned out to be 4%.

As to `O=C1CC2(CCN(Cc3cccnc3)C2)CN1c1cccc(F)c1` (configuration not stated), the cytotoxicity at 10 µM was -147%.

On to `O=C(CN1CCCC1Cn1cncn1)NCCc1c(F)cccc1F` (configuration not stated), for which the cytotoxicity at 10 µM is -6.24%.

As to `CCc1nnsc1C(=O)NCc1nnc2n1CCCCC2`, the cytotoxicity at 10 µM was 0.136%.

In the case of `O=C1O[C@@H]2CN(c3ccccn3)C[C@@H]2N1CCCc1ccc(F)cc1`, the cytotoxicity at 10 µM is -2.88%.

For the compound `Cc1cc(C(=O)N2CCn3cc(CN4CCCCC4)nc3C2)no1`, the cytotoxicity at 10 µM was -77.3%.

For the compound `O=C(NCc1cn2c(n1)SCC2)c1ccc(CN2CCCCC2)cc1`, the cytotoxicity at 10 µM is -1.08%.

As to `C[C@@H]1CN(C(=O)CCN2CCCC2)CC[C@@]1(O)C1CCC1`, the cytotoxicity at 10 µM is -7.97%.

Consider `COC(=O)C(C)(C)NC(=O)C1CC(=O)N(C2CC2)C1` (configuration not stated), for which the cytotoxicity at 10 µM is -139%.

Turning to `CC(C)Cc1ncc2c(n1)CN(C(=O)Cn1c(=O)oc3ccccc31)C2`, the cytotoxicity at 10 µM was -36.2%.

Regarding `CN(C)Cc1nnc(C2CCCN(c3ncccc3F)C2)n1C` (configuration not stated), the cytotoxicity at 10 µM was 7.36%.

Turning to `O=C(NC[C@H]1Cn2c(-c3ccccc3)cnc2CO1)C1CCOCC1`, the cytotoxicity at 10 µM was -0.869%.

Regarding `O=C(CCCc1cn[nH]c1)N1CCOCC(O)C1` (configuration not stated), the cytotoxicity at 10 µM is -23%.

In the case of `CC(Cc1cccc(F)c1)NCc1cnc(N2CCN(C)CC2)nc1` (configuration not stated), the cytotoxicity at 10 µM was -5.44%.

In the case of `O=C(CC(F)(F)F)N1CCC2(CCCN(c3nncs3)C2)C1` (configuration not stated), the cytotoxicity at 10 µM was -105%.

Regarding `c1cnn(CC2CCCCN2c2ncnc3ccsc23)c1` (configuration not stated), the cytotoxicity at 10 µM was -13.9%.

Regarding `Cc1ccc(NCCCc2c(C)noc2C)nn1`, the cytotoxicity at 10 µM amounted to 8.12%.

For the compound `CCn1cc(S(=O)(=O)NCC2(N3CCOCC3)CCCCC2)c(C)n1`, the cytotoxicity at 10 µM is -27.5%.

Turning to `Cc1cc(C2CCN(S(=O)(=O)N(C)C)CC2)ccn1`, the cytotoxicity at 10 µM is -13%.

In the case of `CN(C(=O)CSc1ncc[nH]1)C1CC1`, the cytotoxicity at 10 µM stood at 7.97%.

Turning to `CN(C)S(=O)(=O)c1ccc(CN2CCCC2CO)o1` (configuration not stated), the cytotoxicity at 10 µM was -6.88%.

For `CCCc1noc(CCC(=O)N2CCCCC2Cn2cc(C)cn2)n1` (configuration not stated), the cytotoxicity at 10 µM is -0.232%.

`Cc1nnc(SCCCNC(=O)Nc2ccc3c(c2)OCO3)s1`: the cytotoxicity at 10 µM was found to be 7.28%.

Turning to `O=C1[C@H]2CN(Cc3nccs3)C[C@H]2CN1c1cncnc1`, the cytotoxicity at 10 µM was -81.9%.

For the compound `Cc1nc(S(=O)(=O)CCn2cccn2)n(C2CCCCC2)c1C`, the cytotoxicity at 10 µM is -5.58%.

As for `Cc1cc(C(C)(O)CNC(=O)C2(C)CCCC2)c(C)o1` (configuration not stated), the cytotoxicity at 10 µM is -4.88%.

Turning to `CCc1nc(C2CCCN2C(=O)c2cc[nH]n2)no1` (configuration not stated), the cytotoxicity at 10 µM is -15.6%.

Consider `CCN(Cc1ccoc1)C(C(N)=O)c1cccc(Br)c1` (configuration not stated), for which the cytotoxicity at 10 µM came out at 2.34%.

Take `Cc1nc(CN2CCCC2c2noc(C3CC3)n2)oc1C` (configuration not stated): the cytotoxicity at 10 µM is -8.13%.

For the compound `O=C(NCc1cncc2c1CCN(Cc1cccc(F)c1)C2)C1CC1`, the cytotoxicity at 10 µM was -8.16%.

Turning to `COCCCC1(CO)CCCN(CCOC)C1` (configuration not stated), the cytotoxicity at 10 µM was -1.87%.

As for `CC(=O)N(Cc1ncc(C)o1)C1CCN(Cc2cnc(C)s2)C1` (configuration not stated), the cytotoxicity at 10 µM was 5.42%.

As for `CC(=O)NCc1ccc(-n2ccnc2C)nc1`, the cytotoxicity at 10 µM was -6.49%.
